Experiments:
[1] = tested on: Rattus norvegicus; assay: Compound was evaluated for the incidence of serotonin syndrome […] by intraperitoneal administration at the dose 16 mg/kg; 3/3; assay type: functional
In short: (§1)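 Male Sprague–Dawley rats (200–300 g) were given the racemic hydrochloride salts intraperitoneally at 1–16 mg/kg, following the Sloviter protocol. A rat was scored positive only when forepaw padding, splayed hindlimbs, and head weaving or tremor were all present. Incidence is reported as responders/rats dosed, with […] rats per dose.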

[2] = tested on: Rattus norvegicus; assay: Compound was evaluated for the incidence of serotonin syndrome […] by intraperitoneal administration at the dose 8 mg/kg; 3/8; assay type: functional
[3] = tested on: Rattus norvegicus; assay: Compound was evaluated for the incidence of serotonin syndrome […] by intraperitoneal administration at the dose 4 mg/kg; 0/8; assay type: functional
[4] = tested on: Rattus norvegicus; assay: Compound was evaluated for the incidence of serotonin syndrome […] by intraperitoneal administration at the dose 2 mg/kg; 0/3; assay type: functional; in short: as §1
[5] = Acid dissociation constant was determined; assay type: ADME
[6] = tested on: Rattus norvegicus; assay: Compound was evaluated for the incidence of serotonin syndrome […] by intraperitoneal administration at the dose 16 mg/kg; 2/3; assay type: functional; in short: as §1
[7] = tested on: Rattus norvegicus; assay: Compound was evaluated for the incidence of serotonin syndrome […] by intraperitoneal administration at the dose 4 mg/kg; 1/3; assay type: functional; in short: as §1
[8] = tested on: Rattus norvegicus; assay: Compound was evaluated for the incidence of serotonin syndrome […] by intraperitoneal administration at the dose 8 mg/kg; 0/3; assay type: functional; in short: as §1

SMILES	Incidence [1]	Incidence [2]	Incidence [3]	Incidence [4]	pKa [5]	Incidence [6]	Incidence [7]	Incidence [8]
COc1cc(C)c(OC)c2c1CC(N)CC2.Cl (stereo not given)	3	3	0	0	–	–	–	–
COc1cc(C2CC2N)c(OC)cc1C (stereo not given)	–	–	–	–	8.11	–	–	–
COc1cc(C)c(OC)c2c1CC(N)C=C2.Cl (stereo not given)	–	–	–	0	8.93	2	1	0
